Data published in ChEMBL document CHEMBL4422642, “Antiproliferative and Antimigratory Effects of a Novel YAP-TEAD Interaction Inhibitor Identified Using in Silico Molecular Docking” (J Med Chem, 2019).
Active and inactive are the calls of the source. No cut-off for these calls is given here.

Assays:
[1] = Inhibition of TEAD in rat VSMC assessed as reduction in CCN1 m-RNA expression incubated for 2 hrs followed by compound wash out and re-treatment for 4 hrs by NanoGlo assay
[2] = Inhibition of TEAD in rat VSMC assessed as reduction in CTGF m-RNA expression incubated for 2 hrs followed by compound wash out and re-treatment for 4 hrs by NanoGlo assay
HeLa [3] = assay: Antiproliferative activity against human HeLa cells assessed as reduction in EdU incorporation after 24 hrs by Hoechst 33342 staining-based fluorescence assay; assay type: functional, cell-based
In short: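 Click-iT EdU assay. Cells were treated with compound for 24 h total, with 10 μM EdU present for the final labeling period. Cells were then fixed in 4% formaldehyde, stained for EdU and counterstained with Hoechst 33342 for 20 min. EdU-positive nuclei were counted in at least three fields per well; n = 4.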

VSMC [4] = assay: Antimigratory activity in rat VSMC incubated for overnight followed by media replacement and measured every hour for 24 hrs by phase contrast microscopic analysis; assay type: functional, cell-based
In short: (§1)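 IncuCyte real-time scratch wound assay. Cells were seeded in 96-well plates and grown 36 h, then pretreated overnight with compound. Wells were scratched and the medium was replaced with compound-containing medium. Phase-contrast images of the wound were taken hourly for 24 h and relative wound confluence was calculated; n = 4.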

[5] = Inhibition of TEAD (unknown origin) expressed in human HeLa cells after 6 hrs by nanoluciferase reporter gene assay; assay type: cell-based
In short: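 HeLa cells stably transduced with a lentiviral 8×TEAD-element secreted nanoluciferase reporter were seeded at 2 × 10^4 cells/well and grown 48 h. They were washed and treated with compound for 2 h, washed again and re-treated for 4 h. Secreted nanoluciferase in the conditioned medium was assayed with NanoGlo; n = 3.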

HeLa [6] = assay: Cytotoxicity against human HeLa cells assessed as reduction in cell viability by measuring ethidium homodimer-1 uptake at 20 uM preincubated for 10 mins followed by ethidium homodimer-1 addition measured after 10 mins by fluorescence assay; assay type: cell-based
In short: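 Live/dead cell viability assay in HeLa cells. Maximum death was set by treating cells 10 min with 0.1% Triton-X, then 10 min with 0.4 μM ethidium homodimer-1. Fluorescence was read on a plate reader.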

[7] = target: T1, Transcriptional enhancer factor TEF-1 (Homo sapiens, UniProt P28347); assay: Binding affinity to TEAD1 (194 to 411 residues) (unknown origin) by ITC assay
In short: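 Isothermal titration calorimetry with purified recombinant TEAD1 (residues 194–411). The GST tag was removed by PreScission protease cleavage at 4 °C for 18 h, glutathione was removed by dialysis against PBS, and free GST was removed with glutathione resin.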

[8] = target: T1, Transcriptional enhancer factor TEF-1; assay: Binding affinity to TEAD1 (194 to 411 residues) (unknown origin) by NMR analysis
In short: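 STD NMR at 700 MHz in PBS pH 7.4 containing 60% D2O, with about 20 μM TEAD1 and 2 mM compound. Saturation time 7 s; on-resonance 0.85 ppm, off-resonance −28 ppm; eight scans. Blank runs without protein or ligand were included.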

[9] = target: T1, Transcriptional enhancer factor TEF-1; assay: Inhibition of Gal4-fused TEAD1 (unknown origin) interaction with YAP expressed in human HeLa cells assessed as basal transcriptional activity level up to 100 uM after 6 hrs by nanoluciferase reporter gene assay; assay type: cell-based
[10] = target: T2, Transcriptional enhancer factor TEF-5 (Homo sapiens, UniProt Q99594); assay: Inhibition of Gal4-fused TEAD3 (unknown origin) interaction with YAP expressed in human HeLa cells assessed as basal transcriptional activity level up to 100 uM after 6 hrs by nanoluciferase reporter gene assay; assay type: cell-based
[11] = target: Transcriptional enhancer factor TEF-4 (Homo sapiens, UniProt Q15562); assay: Inhibition of Gal4-fused TEAD2 (unknown origin) interaction with YAP expressed in human HeLa cells assessed as basal transcriptional activity level after 6 hrs by nanoluciferase reporter gene assay; assay type: cell-based
[12] = target: T2, Transcriptional enhancer factor TEF-5; assay: Inhibition of Gal4-fused TEAD3 (unknown origin) interaction with YAP expressed in human HeLa cells assessed as basal transcriptional activity level after 6 hrs by nanoluciferase reporter gene assay; assay type: cell-based
[13] = target: Transcriptional enhancer factor TEF-3 (Homo sapiens, UniProt Q15561); assay: Inhibition of Gal4-fused TEAD4 (unknown origin) interaction with YAP expressed in human HeLa cells assessed as basal transcriptional activity level after 6 hrs by nanoluciferase reporter gene assay; assay type: cell-based
HeLa [14] = assay: Inhibition of TNT1 m-RNA expression in human HeLa cells incubated for 2 hrs followed by compound wash out and re-treatment for 4 hrs by NanoGlo assay; assay type: functional, cell-based
HeLa [15] = assay: Antimigratory activity in human HeLa cells at 40 to 80 uM incubated for overnight followed by media replacement and measured every hour for 24 hrs by phase contrast microscopic analysis; assay type: functional, cell-based; in short: as §1
[16] = (§2) Inhibition of TEAD (unknown origin) expressed in rat VSMC after 6 hrs by nanoluciferase reporter gene assay
In short: (§3)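 Rat aortic VSMCs stably transduced with the 8×TEAD secreted nanoluciferase reporter were treated with compound over a concentration range for 6 h. Conditioned medium was assayed for nanoluciferase activity.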

Rattus norvegicus [17] = species on record: Rattus norvegicus; assay: as §2; in short: as §3
Rattus norvegicus [18] = species on record: Rattus norvegicus; assay: Inhibition of TEAD in rat VSMC assessed as reduction in THBS m-RNA expression at 60 uM by RT-qPCR analysis
In short: (§4)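 Rat aortic VSMCs (male Sprague-Dawley, 10% FCS/DMEM) were treated with 60 μM compound for 6 h; n = 3. Total RNA was reverse-transcribed with random primers and quantified by SYBR Green qPCR. Data were normalized to nonstimulated controls.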

Rattus norvegicus [19] = species on record: Rattus norvegicus; assay: Inhibition of TEAD in rat VSMC assessed as reduction in MAYDM m-RNA expression at 60 uM by RT-qPCR analysis; in short: as §4
Rattus norvegicus [20] = species on record: Rattus norvegicus; assay: Inhibition of TEAD in rat VSMC assessed as reduction in MYOC m-RNA expression at 60 uM by RT-qPCR analysis; in short: as §4
Rattus norvegicus [21] = species on record: Rattus norvegicus; assay: Inhibition of TEAD in rat VSMC assessed as reduction in CCN1 m-RNA expression at 60 uM by RT-qPCR analysis; in short: as §4
VSMC [22] = assay: Inhibition of PGK1 m-RNA expression in rat VSMC at 60 uM by RT-qPCR analysis; assay type: functional, cell-based; in short: as §4
VSMC [23] = assay: Inhibition of TBP m-RNA expression in rat VSMC at 60 uM by RT-qPCR analysis; assay type: functional, cell-based; in short: as §4
VSMC [24] = assay: Inhibition of GAPDH m-RNA expression in rat VSMC at 60 uM by RT-qPCR analysis; assay type: functional, cell-based; in short: as §4
VSMC [25] = assay: Inhibition of 36B4 m-RNA expression in rat VSMC at 60 uM by RT-qPCR analysis; assay type: functional, cell-based; in short: as §4
VSMC [26] = assay: Antiproliferative activity against human VSMC assessed as reduction in EdU incorporation after 18 hrs by Hoechst 33342 staining-based fluorescence assay; assay type: functional, cell-based
VSMC [27] = assay: Antimigratory activity in […] incubated for overnight followed by media replacement and measured every hour for 24 hrs by phase contrast microscopic analysis; assay type: functional, cell-based; in short: as §1
HeLa [28] = assay: Inhibition of Gal4 expression in human HeLa cells assessed as basal transcriptional activity level at 100 uM after 6 hrs by nanoluciferase reporter gene assay; assay type: functional, cell-based
VSMC [29] = assay: Antiproliferative activity against rat VSMC assessed as reduction in EdU incorporation after 18 hrs by Hoechst 33342 staining-based fluorescence assay; assay type: functional, cell-based

T1 sequence (P28347 whole entry, the tested form may be a part): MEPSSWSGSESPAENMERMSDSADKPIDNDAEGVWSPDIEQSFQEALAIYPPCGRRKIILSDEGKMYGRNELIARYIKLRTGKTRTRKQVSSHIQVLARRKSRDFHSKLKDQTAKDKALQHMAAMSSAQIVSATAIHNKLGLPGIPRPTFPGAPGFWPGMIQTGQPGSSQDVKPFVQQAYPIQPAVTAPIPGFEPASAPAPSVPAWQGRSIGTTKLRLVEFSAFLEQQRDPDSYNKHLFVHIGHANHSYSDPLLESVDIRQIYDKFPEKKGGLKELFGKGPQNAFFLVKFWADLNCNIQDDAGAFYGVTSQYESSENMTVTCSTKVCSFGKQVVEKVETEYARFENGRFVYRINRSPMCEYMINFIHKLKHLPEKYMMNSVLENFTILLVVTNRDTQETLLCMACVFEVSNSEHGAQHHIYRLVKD
T2 sequence (Q99594 whole entry, the tested form may be a part): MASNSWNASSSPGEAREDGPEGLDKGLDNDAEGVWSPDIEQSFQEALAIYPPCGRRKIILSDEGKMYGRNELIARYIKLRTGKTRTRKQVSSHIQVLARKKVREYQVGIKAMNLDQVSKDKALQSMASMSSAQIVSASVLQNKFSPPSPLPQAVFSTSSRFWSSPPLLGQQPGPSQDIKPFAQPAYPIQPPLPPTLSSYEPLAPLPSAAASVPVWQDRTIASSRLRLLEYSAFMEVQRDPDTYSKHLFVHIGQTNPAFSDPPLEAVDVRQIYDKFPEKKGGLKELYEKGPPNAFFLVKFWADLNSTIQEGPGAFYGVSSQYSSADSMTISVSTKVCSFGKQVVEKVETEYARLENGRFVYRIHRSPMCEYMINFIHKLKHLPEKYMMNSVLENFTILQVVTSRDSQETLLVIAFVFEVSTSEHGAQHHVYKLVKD
Chain of Transcriptional enhancer factor TEF-3 (Q15561 whole entry, the tested form may be a part): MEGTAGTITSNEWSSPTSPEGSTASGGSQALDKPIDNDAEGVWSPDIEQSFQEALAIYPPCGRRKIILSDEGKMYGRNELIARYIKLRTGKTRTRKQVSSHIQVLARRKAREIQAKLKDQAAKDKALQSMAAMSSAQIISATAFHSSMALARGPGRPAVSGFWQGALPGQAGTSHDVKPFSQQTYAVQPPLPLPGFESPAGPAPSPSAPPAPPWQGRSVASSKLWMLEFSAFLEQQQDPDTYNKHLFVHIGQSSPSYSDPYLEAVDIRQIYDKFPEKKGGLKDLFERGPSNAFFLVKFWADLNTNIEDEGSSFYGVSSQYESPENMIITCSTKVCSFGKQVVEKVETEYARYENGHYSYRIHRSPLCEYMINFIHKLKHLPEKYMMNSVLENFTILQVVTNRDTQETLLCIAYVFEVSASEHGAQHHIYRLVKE
Chain of Transcriptional enhancer factor TEF-4 (Q15562 whole entry, the tested form may be a part): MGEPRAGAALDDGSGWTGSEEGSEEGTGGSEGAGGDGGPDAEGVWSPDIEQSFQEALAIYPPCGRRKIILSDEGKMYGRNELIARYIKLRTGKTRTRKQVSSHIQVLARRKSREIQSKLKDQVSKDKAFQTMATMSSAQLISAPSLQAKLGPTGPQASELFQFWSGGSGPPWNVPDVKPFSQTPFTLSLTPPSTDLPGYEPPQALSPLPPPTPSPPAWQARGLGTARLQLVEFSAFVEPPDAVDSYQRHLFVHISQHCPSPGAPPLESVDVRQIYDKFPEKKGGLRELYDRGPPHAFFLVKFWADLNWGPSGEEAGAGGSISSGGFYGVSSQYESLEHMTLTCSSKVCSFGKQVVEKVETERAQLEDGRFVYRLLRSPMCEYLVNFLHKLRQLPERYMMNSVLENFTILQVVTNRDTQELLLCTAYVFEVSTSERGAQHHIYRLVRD

Structure (SMILES): Cc1ccc2c(c1)c1c3n2CCNC3CCC1 (stereo not given) [PIRLINDOLE]
- EC50 [1]: 48 µM
- EC50 [2]: 58 µM
- Activity (HeLa [3]): Dose-dependent effect
- Activity (VSMC [4]): Dose-dependent effect
- IC50 [5]: 70 µM
- Activity (HeLa [6]): Non-Toxic
- Kd [7]: 12 µM
- Activity [8]: Active
- inhibition [9]: Active
- inhibition [10]: Active
- IC50 [11]: 33 µM
- IC50 [12]: 44 µM
- IC50 [13]: 36 µM
- inhibition (HeLa [14]): inactive
- Activity (HeLa [15]): Active
- IC50 [16]: 24 µM
- inhibition (Rattus norvegicus [17]): Dose-dependent effect
- inhibition (Rattus norvegicus [18]): Active
- inhibition (Rattus norvegicus [19]): Active
- inhibition (Rattus norvegicus [20]): Active
- inhibition (Rattus norvegicus [21]): Active
- inhibition (VSMC [22]): inactive
- inhibition (VSMC [23]): inactive
- inhibition (VSMC [24]): inactive
- inhibition (VSMC [25]): inactive
- EC50 (VSMC [26]): 1.5 µM
- Activity (VSMC [27]): Dose-dependent effect
- inhibition (HeLa [28]): inactive
- Activity (VSMC [29]): Dose-dependent effect
- EC50 (VSMC [29]): 10 µM
